We go through 13 compounds from ChEMBL document CHEMBL4725236, “Synthesis and pharmacological evaluation of bivalent tethered ligands to target the mGlu heterodimeric receptor results in a compound with mGlu homodimer selectivity” (Bioorg Med Chem Lett, 2020).

Holding throughout (assay type): cell-based
Test [1] in a line: Positive allosteric modulation of rat mGlu2/mGlu4 receptor expressed in HEK293 cells coexpressing GIRK assessed as thallium influx in presence of EC20 glutamate by CODA-RET assay. The method in brief: (§1)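 HEK293 cells co-expressing mGlu2, mGlu4 and GIRK channels; thallium flux read-out. Test compound concentration-response in the presence of a fixed EC20 glutamate concentration. Gives EC50, Hill slope and maximal response as % of a saturating glutamate concentration. N=3 experiments, each in triplicate.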

The next test concerns HEK293. Nature of the test: Positive allosteric modulation of rat mGlu2/mGlu4 receptor expressed in HEK293 cells coexpressing GIRK assessed as thallium influx by CODA-RET assay relative to glutamate. To be noted: filed as positive allosteric modulator. Put shortly: as §1
The target in test [2] is Metabotropic glutamate receptor 2 (Rattus norvegicus, UniProt P31421). The test can be described thus: Positive allosteric modulation of rat mGlu2 receptor expressed in HEK293 cells coexpressing GIRK assessed as thallium influx in presence of EC20 glutamate by CODA-RET assay. Put shortly:
(§2)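 HEK293/GIRK thallium flux assay in cells expressing only mGlu2 or only mGlu4. Concentration-response measured against a fixed EC20 glutamate level. Potency (EC50), Hill slope and efficacy (% of the response to saturating glutamate) come from a single experiment run in triplicate.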

Test [3] addresses Metabotropic glutamate receptor 2 (Rattus norvegicus) (UniProt P31421). The test can be described thus: Positive allosteric modulation of rat mGlu2 receptor expressed in HEK293 cells coexpressing GIRK assessed as thallium influx by CODA-RET assay relative to glutamate. The note with it: filed as positive allosteric modulator. The method in brief: as §2
In test [4] the target is Metabotropic glutamate receptor 4 (Rattus norvegicus, UniProt P31423). Nature of the test: Positive allosteric modulation of rat mGlu4 receptor expressed in HEK293 cells coexpressing GIRK assessed as thallium influx in presence of EC20 glutamate by CODA-RET assay. The method in brief:
as §2

In test [5] the target is Metabotropic glutamate receptor 4 (Rattus norvegicus) (UniProt P31423). Nature of the test: Positive allosteric modulation of rat mGlu4 receptor expressed in HEK293 cells coexpressing GIRK assessed as thallium influx by CODA-RET assay relative to glutamate. The note with it: filed as positive allosteric modulator. The method in brief:
as §2

Sequence of Metabotropic glutamate receptor 2 (P31421 whole entry): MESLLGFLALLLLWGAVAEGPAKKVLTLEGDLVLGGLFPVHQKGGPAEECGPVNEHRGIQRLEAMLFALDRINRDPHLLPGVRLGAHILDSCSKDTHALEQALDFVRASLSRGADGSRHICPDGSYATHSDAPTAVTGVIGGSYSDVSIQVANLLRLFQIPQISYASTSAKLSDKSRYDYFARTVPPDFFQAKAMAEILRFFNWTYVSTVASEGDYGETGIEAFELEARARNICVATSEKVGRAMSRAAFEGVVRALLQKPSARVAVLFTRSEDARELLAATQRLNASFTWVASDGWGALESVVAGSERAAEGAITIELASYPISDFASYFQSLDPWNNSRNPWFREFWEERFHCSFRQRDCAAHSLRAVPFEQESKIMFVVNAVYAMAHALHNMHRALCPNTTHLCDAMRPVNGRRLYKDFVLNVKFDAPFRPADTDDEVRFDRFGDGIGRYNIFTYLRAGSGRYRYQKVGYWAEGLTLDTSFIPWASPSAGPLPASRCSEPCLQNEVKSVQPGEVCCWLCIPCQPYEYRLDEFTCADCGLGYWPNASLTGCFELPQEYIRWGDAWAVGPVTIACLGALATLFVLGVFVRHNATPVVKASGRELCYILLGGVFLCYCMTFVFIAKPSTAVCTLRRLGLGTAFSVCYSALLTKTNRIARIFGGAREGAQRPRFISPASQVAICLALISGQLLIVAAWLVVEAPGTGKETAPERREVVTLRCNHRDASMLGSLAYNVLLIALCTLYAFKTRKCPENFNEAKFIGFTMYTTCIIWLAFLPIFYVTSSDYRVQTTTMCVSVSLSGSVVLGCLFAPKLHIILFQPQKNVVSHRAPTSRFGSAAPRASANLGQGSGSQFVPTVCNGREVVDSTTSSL
Sequence of Metabotropic glutamate receptor 2 (Rattus norvegicus) (P31421 19-872 limits assumed): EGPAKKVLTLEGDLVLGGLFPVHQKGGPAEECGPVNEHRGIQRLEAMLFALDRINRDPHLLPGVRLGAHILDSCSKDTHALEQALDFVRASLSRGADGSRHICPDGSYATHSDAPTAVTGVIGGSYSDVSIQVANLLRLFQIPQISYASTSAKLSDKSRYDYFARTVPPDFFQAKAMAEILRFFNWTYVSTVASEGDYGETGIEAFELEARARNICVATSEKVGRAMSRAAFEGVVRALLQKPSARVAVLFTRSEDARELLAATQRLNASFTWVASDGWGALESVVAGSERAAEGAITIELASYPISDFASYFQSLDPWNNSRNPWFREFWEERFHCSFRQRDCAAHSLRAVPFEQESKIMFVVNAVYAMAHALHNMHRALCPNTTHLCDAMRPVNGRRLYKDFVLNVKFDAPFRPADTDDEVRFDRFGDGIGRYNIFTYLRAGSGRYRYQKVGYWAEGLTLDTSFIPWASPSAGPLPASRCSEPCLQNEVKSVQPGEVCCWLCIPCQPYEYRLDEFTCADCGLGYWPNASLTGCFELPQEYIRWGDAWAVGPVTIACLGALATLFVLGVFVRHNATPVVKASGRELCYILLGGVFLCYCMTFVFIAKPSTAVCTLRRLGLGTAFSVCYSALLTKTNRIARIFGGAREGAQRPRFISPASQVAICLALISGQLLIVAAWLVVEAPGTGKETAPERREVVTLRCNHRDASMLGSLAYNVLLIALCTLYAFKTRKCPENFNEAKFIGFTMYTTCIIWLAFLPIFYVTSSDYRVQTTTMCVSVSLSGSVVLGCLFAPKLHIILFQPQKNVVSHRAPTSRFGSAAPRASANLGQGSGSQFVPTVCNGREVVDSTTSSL
Sequence of Metabotropic glutamate receptor 4 (P31423 whole entry): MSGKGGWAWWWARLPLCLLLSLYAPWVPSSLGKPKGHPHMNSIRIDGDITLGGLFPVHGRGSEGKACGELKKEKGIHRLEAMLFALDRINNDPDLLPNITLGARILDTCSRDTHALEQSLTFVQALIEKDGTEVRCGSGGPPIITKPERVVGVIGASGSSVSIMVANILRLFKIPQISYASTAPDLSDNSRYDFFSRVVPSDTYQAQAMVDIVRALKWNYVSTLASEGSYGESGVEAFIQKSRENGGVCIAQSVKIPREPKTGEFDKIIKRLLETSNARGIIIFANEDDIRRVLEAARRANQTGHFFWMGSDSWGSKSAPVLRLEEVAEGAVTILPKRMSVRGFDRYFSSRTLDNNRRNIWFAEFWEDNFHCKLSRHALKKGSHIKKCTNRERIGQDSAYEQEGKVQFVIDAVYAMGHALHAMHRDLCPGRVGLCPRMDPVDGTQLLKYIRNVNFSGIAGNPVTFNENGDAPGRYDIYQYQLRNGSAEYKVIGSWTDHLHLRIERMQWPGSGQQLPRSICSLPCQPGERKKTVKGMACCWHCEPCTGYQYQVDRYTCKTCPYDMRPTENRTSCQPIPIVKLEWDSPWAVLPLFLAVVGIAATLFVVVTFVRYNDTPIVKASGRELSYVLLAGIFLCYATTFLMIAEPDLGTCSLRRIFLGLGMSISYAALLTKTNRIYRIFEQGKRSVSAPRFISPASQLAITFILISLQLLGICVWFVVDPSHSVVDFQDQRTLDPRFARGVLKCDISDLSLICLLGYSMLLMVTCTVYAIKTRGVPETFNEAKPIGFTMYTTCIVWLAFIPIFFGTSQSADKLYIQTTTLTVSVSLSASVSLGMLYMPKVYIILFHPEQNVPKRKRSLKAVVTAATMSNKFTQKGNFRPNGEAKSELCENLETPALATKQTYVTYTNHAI
Sequence of Metabotropic glutamate receptor 4 (Rattus norvegicus) (P31423 whole entry): as above

In general, EC50 refers to the concentration at which the effect is half-maximal. The Emax is the greatest response seen or fitted, relative to the assay's reference. Consider `COc1cc(NC(=O)c2ccccn2)ccc1NC(=O)c1ccc(NC(=O)COCC(=O)NCCCCCCCCCCCCNC(=O)COc2ccc(-c3cccc(COc4cc5c(c(C)c4C)C(=O)C(C4CCCC4)C5)c3)cc2C(=O)O)cc1Cl` (stereo not given), for which the EC50 was 2070 nM in test [1], 1180 nM in test [2] and more than 10000 nM in test [4]. Besides, the figures for the Emax (with HEK293; in test [3]; in test [5]) were 71%, 102% and 45%, respectively.
In the case of `Cc1c(OCc2cccc(-c3ccc(O)c(C(=O)O)c3)c2)cc2c(c1C)C(=O)C(C1CCCC1)C2` (stereo not given), the EC50 in test [2] was determined as 62 nM. Besides, the Emax in test [3] was found to be 113%.
As to `COc1cc(NC(=O)c2ccccn2)ccc1NC(=O)c1ccc(NC(=O)COCC(=O)NCCCNC(=O)COc2ccc(-c3cccc(COc4cc5c(c(C)c4C)C(=O)C(C4CCCC4)C5)c3)cc2C(=O)O)cc1Cl` (stereo not given), the EC50 in test [1] was determined as 90 nM; in test [2], 54 nM; in test [4], 38 nM. Further, the figures for the Emax in test [3] and in test [5] were 100% and 114%, respectively.
Regarding `COc1cc(NC(=O)c2ccccn2)ccc1NC(=O)c1ccc(NC(=O)COCC(=O)NCCNC(=O)COc2ccc(-c3cccc(COc4cc5c(c(C)c4C)C(=O)C(C4CCCC4)C5)c3)cc2C(=O)O)cc1Cl` (stereo not given), the half-maximal effective concentration (EC50) in test [1] was determined as 463 nM; in test [2], 281 nM; in test [4] it was 657 nM. Moreover, the Emax in the test on HEK293 is 70%; in test [3], 92%; in test [5], 104%.
As to `COc1cc(NC(=O)c2ccccn2)ccc1NC(=O)c1ccc(NC(=O)COCC(=O)NCCCCCCCCCCNC(=O)COc2ccc(-c3cccc(COc4cc5c(c(C)c4C)C(=O)C(C4CCCC4)C5)c3)cc2C(=O)O)cc1Cl` (stereo not given), the EC50 in test [1] was 350 nM; in test [2] it was 134 nM; in test [4], more than 10000 nM. Also, the Emax in the test on HEK293 was 86%; in test [3] it was 102%; in test [5], 41%.
As for `COc1cc(NC(=O)c2ccccn2)ccc1NC(=O)c1ccccc1Cl`, the EC50 in test [1] was determined as 2760 nM; in test [4], 34 nM. Also, the Emax with HEK293 is 42%; in test [5], 94.4%.
Regarding `COc1cc(NC(=O)c2ccccn2)ccc1NC(=O)c1ccc(NC(=O)COCC(=O)NCCCCCCNC(=O)COc2ccc(-c3cccc(COc4cc5c(c(C)c4C)C(=O)C(C4CCCC4)C5)c3)cc2C(=O)O)cc1Cl` (stereo not given), the EC50 in test [1] came to 680 nM; in test [2], 62 nM; in test [4], 32 nM. Also, the Emax turned out to be 101% with HEK293, 102% in test [3] and 106% in test [5].
In the case of `Cc1c(OCc2cccc(-c3cccc(C(=O)O)c3)c2)cc2c(c1C)C(=O)C(C1CCCC1)C2` (stereo not given), the EC50 in test [2] worked out at 69 nM. Further, the maximum response (Emax) in test [3] worked out at 118%.
Take `COc1cc(NC(=O)c2ccccn2)ccc1NC(=O)c1ccc(NC(=O)COCC(=O)NCCCCCCCNC(=O)COc2ccc(-c3cccc(COc4cc5c(c(C)c4C)C(=O)C(C4CCCC4)C5)c3)cc2C(=O)O)cc1Cl` (stereo not given): the EC50 was 524 nM in test [1], 122 nM in test [2] and 30 nM in test [4]. Further, the Emax with HEK293 came out at 86%; in test [3], 101%; in test [5], 85%.
Consider `COc1cc(NC(=O)c2ccccn2)ccc1NC(=O)c1ccc(NC(=O)COCC(=O)NCCCCCNC(=O)COc2ccc(-c3cccc(COc4cc5c(c(C)c4C)C(=O)C(C4CCCC4)C5)c3)cc2C(=O)O)cc1Cl` (stereo not given), for which the EC50 in test [1] was 128 nM; in test [2] it was 92 nM; in test [4], 35 nM. Moreover, the results for the Emax (with HEK293; in test [3]; in test [5]) were 89%, 102% and 110%, respectively.
Regarding `COc1cc(NC(=O)c2ccccn2)ccc1NC(=O)c1ccc(NC(=O)COCC(=O)NCCCCNC(=O)COc2ccc(-c3cccc(COc4cc5c(c(C)c4C)C(=O)C(C4CCCC4)C5)c3)cc2C(=O)O)cc1Cl` (stereo not given), the concentration for a half-maximal effect (EC50) came to 150 nM in test [1], 98 nM in test [2] and 33 nM in test [4]. Besides, the maximal response (Emax) in the test on HEK293 turned out to be 88%; in test [3] it was 98%; in test [5] it was 113%.
Turning to `COc1ccc(-c2cccc(COc3cc4c(c(C)c3C)C(=O)C(C3CCCC3)C4)c2)cc1C(=O)O` (stereo not given), the EC50 in test [1] turned out to be 300 nM; in test [2], 84.3 nM. In addition, the Emax is 64.5% in the test on HEK293 and 88.2% in test [3].
For `COc1cc(NC(=O)c2ccccn2)ccc1NC(=O)c1ccc(NC(=O)COCC(=O)NCCCCCCCCNC(=O)COc2ccc(-c3cccc(COc4cc5c(c(C)c4C)C(=O)C(C4CCCC4)C5)c3)cc2C(=O)O)cc1Cl` (stereo not given), the EC50 stood at 371 nM in test [1], 94 nM in test [2] and 32 nM in test [4]. Further, the results for the Emax (with HEK293; in test [3]; in test [5]) were 83%, 97% and 52%, respectively.
